Experimental data: ChEMBL document CHEMBL1146028, “Dibasic non-imidazole histamine H3 receptor antagonists with a rigid biphenyl scaffold” (Bioorg Med Chem Lett, 2006)
The source made the active and inactive calls. The rule behind the calls is not given here.

Experiments:
[1] = target: Histamine H1 receptor (Cavia porcellus) (UniProt P31389); assay: Activity at histamine H1 receptor in isolated guinea pig ileum up to 10 uM; type: functional, tissue-based
[2] = target: Histamine H2 receptor (Cavia porcellus) (UniProt P47747); assay: Activity at histamine H2 receptor in isolated guinea pig atrium up to 10 uM; type: functional, tissue-based; conditions: Cardiac atrium
[3] = target: Histamine H3 receptor (Cavia porcellus) (UniProt Q9JI35); assay: Activity at histamine H3 receptor assessed as RAMHA-induced inhibition of electrically-stimulated guinea pig isolated ileum; type: functional, tissue-based; conditions: filed as antagonist
[4] = target: T1, Histamine H3 receptor (Homo sapiens, UniProt Q9Y5N1); assay: Displacement of [3H]RAMHA from human histamine H3 receptor transfected in SK-N-MC cells; type: cell-based
In short: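 Membranes from SK-N-MC cells stably expressing human H3 receptor, incubated 60 min at room temperature with 0.5 nM [3H](R)-α-methylhistamine in 50 mM Tris–HCl/5 mM EDTA, pH 7.4; compounds 0.01 nM–10 µM. Filtration, two ice-cold washes, scintillation counting. Non-specific binding: 10 µM histamine. IC50 estimated from displacement curves.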

[5] = target: Histamine H3 receptor (Rattus norvegicus, UniProt Q9QYN8); assay: Displacement of [3H]RAMHA from histamine H3 receptor in rat brain membranes; type: cell membranes
In short: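 Rat cerebral cortex membranes incubated 60 min at room temperature with 0.5 nM [3H](R)-α-methylhistamine in 50 mM Tris–HCl/0.5 mM EDTA/50 mM NaCl, pH 7.4; compounds 0.01 nM–10 µM. Rapid filtration, two ice-cold buffer washes, scintillation counting. Non-specific binding: 10 µM thioperamide. IC50 from displacement curves; mean of three experiments.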

[6] = target: T1, Histamine H3 receptor; assay: Antagonist activity against histamine H3 receptor assessed as beta galactosidase reporter gene transactivation in SK-N-MC cells; type: functional, cell-based
In short: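 SK-N-MC cells expressing human H3 receptor; compounds (0.1 nM–10 µM) added to media, 5 min later forskolin (5 µM) and cumulative (R)-α-methylhistamine (0.1 nM–1 µM). After 6 h at 37 °C, cells lysed (0.5% Triton, 40 mM β-mercaptoethanol); read-out by absorbance 570 nm after overnight incubation at 20 °C.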

[7] = target: T2, Acetylcholinesterase (Rattus norvegicus) (UniProt P37136); assay: Inhibition of AChE in rat brain at 10 uM; type: tissue-based
T2 sequence (whole entry): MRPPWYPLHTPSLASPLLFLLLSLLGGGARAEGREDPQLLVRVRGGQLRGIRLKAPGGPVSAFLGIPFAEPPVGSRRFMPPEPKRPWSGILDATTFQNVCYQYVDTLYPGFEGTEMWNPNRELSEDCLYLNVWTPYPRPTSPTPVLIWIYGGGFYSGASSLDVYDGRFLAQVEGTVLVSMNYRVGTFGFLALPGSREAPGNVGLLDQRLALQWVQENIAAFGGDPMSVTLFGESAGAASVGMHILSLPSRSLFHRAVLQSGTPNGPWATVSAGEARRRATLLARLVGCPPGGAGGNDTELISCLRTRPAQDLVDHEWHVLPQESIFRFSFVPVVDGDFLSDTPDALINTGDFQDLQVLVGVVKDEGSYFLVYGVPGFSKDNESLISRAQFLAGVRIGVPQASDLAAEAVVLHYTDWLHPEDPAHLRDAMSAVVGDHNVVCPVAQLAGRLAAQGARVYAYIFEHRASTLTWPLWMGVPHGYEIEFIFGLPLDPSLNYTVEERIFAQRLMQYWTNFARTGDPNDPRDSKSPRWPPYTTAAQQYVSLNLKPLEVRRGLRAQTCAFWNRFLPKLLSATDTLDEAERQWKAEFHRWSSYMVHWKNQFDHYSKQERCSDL

Sequence of Histamine H1 receptor (Cavia porcellus) (P31389 whole entry): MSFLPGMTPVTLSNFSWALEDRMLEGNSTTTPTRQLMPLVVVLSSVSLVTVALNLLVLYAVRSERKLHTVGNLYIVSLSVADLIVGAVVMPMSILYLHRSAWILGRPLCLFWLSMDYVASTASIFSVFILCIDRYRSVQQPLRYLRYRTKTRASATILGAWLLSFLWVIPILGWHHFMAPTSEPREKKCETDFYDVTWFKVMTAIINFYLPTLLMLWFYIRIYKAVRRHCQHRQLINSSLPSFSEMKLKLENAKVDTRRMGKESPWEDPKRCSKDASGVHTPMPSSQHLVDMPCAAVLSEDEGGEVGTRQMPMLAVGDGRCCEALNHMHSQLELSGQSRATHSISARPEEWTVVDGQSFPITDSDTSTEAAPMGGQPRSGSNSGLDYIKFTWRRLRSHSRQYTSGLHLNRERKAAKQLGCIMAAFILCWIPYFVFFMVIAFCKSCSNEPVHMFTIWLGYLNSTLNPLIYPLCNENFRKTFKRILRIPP
Sequence of Histamine H2 receptor (Cavia porcellus) (P47747 whole entry): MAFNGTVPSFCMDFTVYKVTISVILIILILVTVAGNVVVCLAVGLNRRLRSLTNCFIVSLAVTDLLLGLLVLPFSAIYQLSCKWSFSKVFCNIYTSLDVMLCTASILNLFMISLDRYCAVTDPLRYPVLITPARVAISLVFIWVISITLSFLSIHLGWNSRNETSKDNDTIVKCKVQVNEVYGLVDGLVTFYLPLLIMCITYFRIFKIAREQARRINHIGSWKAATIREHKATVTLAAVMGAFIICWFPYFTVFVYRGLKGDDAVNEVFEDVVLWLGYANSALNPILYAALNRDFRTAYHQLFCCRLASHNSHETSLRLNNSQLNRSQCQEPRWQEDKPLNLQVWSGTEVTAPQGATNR
Sequence of Histamine H3 receptor (Rattus norvegicus, UniProt Q9QYN8) (Q9QYN8 whole entry): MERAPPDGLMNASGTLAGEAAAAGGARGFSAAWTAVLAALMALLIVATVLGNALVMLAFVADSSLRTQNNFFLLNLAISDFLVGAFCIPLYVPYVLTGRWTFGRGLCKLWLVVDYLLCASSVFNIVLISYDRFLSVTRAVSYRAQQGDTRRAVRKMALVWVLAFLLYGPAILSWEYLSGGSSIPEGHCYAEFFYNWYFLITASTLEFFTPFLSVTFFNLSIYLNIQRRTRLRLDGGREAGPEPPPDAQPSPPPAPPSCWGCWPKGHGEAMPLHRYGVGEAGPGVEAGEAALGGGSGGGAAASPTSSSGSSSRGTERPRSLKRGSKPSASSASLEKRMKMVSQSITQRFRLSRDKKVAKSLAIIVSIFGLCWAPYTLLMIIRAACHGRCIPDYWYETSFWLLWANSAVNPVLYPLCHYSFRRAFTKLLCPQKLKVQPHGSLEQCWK
T1 sequence (Q9Y5N1 whole entry): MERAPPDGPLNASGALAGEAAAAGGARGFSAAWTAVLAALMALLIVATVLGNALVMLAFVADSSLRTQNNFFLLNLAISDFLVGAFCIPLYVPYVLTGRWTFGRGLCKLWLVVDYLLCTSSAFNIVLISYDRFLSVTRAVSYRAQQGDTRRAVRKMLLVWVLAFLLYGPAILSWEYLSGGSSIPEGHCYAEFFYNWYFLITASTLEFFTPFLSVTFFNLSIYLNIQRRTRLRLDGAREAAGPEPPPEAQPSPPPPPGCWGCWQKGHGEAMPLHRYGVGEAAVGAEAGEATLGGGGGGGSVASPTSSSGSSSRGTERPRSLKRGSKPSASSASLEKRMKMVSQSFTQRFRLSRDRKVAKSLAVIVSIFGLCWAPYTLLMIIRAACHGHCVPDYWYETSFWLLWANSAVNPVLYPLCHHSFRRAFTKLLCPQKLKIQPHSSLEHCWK
Sequence of Histamine H3 receptor (Cavia porcellus) (Q9JI35 whole entry): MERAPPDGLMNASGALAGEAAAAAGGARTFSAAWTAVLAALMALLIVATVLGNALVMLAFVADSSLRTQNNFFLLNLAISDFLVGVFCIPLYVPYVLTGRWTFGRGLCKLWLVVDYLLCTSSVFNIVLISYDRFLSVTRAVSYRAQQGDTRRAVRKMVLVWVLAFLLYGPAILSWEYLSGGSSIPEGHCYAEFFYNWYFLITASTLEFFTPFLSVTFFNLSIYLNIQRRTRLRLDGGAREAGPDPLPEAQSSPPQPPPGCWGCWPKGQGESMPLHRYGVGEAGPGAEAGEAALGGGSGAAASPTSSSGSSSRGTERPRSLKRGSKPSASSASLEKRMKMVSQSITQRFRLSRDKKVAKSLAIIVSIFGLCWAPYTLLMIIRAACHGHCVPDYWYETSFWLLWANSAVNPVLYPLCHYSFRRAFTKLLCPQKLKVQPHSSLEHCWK

| SMILES | Activity [1] | Activity [2] | Activity [3] | Ki [4] [µM] | Ki [5] [µM] | pKb [6] | inhibition [7] [%] |
| --- | --- | --- | --- | --- | --- | --- | --- |
| CN(Cc1ccc(-c2ccc(CN(C)C3CCCCC3)cc2)cc1)C1CCCCC1 | inactive | inactive | Antagonist | 0.0372 | 0.214 |  |  |
| c1cc(CN2CCCCC2)ccc1CN1CCCCC1 | inactive | inactive | Antagonist | 1.23 | 4.07 |  |  |
| c1cc(-c2ccc(CNC3CCCCC3)cc2)ccc1CNC1CCCCC1 | inactive | inactive | Antagonist | 0.562 | 2.09 |  |  |
| c1cc(-c2ccc(CCN3CCCCC3)cc2)ccc1CCN1CCCCC1 | inactive | inactive | Antagonist | 0.00117 | 0.00398 |  |  |
| c1cc(-c2ccc(CN3CCOCC3)cc2)ccc1CN1CCOCC1 | inactive | inactive | Antagonist | 0.0123 | 0.0813 |  |  |
| c1cc(-c2ccc(CN3CCCCC3)cc2)ccc1CN1CCCCC1 | inactive | inactive | Antagonist | 0.000339 | 0.0012 | 8.77 |  |
| O=C1CCCCN1Cc1ccc(-c2ccc(CN3CCCCC3)cc2)cc1 | inactive | inactive | Antagonist | 0.0468 | 0.115 |  |  |
| CC1CCN(Cc2ccc(-c3ccc(CN4CCC(C)CC4)cc3)cc2)CC1 | inactive | inactive | Antagonist | 0.00617 | 0.0151 |  | 50 |
| CC(=O)N1CCN(Cc2ccc(-c3ccc(CN4CCN(C(C)=O)CC4)cc3)cc2)CC1 | inactive | inactive | Antagonist | 1.41 | 3.89 |  |  |
| CC(=O)N1CCN(Cc2ccc(-c3ccc(CN4CCCCC4)cc3)cc2)CC1 | inactive | inactive | Antagonist | 0.00631 | 0.0468 |  |  |
| CC1CC(C)CN(Cc2ccc(-c3ccc(CN4CC(C)CC(C)C4)cc3)cc2)C1 (stereo not drawn) | inactive | inactive | Antagonist | 0.398 | 0.676 |  |  |
| c1cc(-c2ccc(CN3CCCCC3)cc2)ccc1CNC1CCCCC1 | inactive | inactive | Antagonist | 0.0017 | 0.00912 |  | 50 |
| NCc1ccc(-c2ccc(CN)cc2)cc1 | inactive | inactive | Antagonist | 4.47 | 8.71 |  |  |
| CN(C)Cc1ccc(-c2ccc(CN(C)C)cc2)cc1 | inactive | inactive | Antagonist | 0.00186 | 0.00661 |  |  |
| CCCCCNCc1ccc(-c2ccc(CNCCCCC)cc2)cc1 | inactive | inactive | Antagonist | 0.759 | 3.31 |  |  |
